From ChEMBL document CHEMBL1150122, “A new cytotoxic epothilone from modified polyketide synthases heterologously expressed in Myxococcus xanthus” (J Nat Prod, 2002)
The source made the active and inactive calls. No cut-off for these calls is given here.

Key:
[1] = system: NCI/ADR-RES; test: Cytotoxicity against human NCI/ADR-RES cells after 3 days by SRB assay; assay type: functional, cell-based; conditions: 72 h
Outline: (§1)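 Cells kept in RPMI 1640 with 10% FBS and 2 mM L-glutamine, 37 °C, 5% CO2. Trypsinized cells seeded at 5000–7500 per well; compound added 20 h later across 0.001–1000 nM in growth medium. After 3 days, fixed with 10% TCA (4 °C, 1 h), stained 0.2% SRB/1% acetic acid 20 min, dye extracted with 10 mM Tris base, absorbance read at 515 nm.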

[2] = system: SF-268; test: Cytotoxicity against human SF268 cells after 3 days by SRB assay; assay type: functional, cell-based; conditions: SF-268, 72 h; outline: as §1
[3] = system: CCRF-CEM; test: Cytotoxicity against human CCRF-CEM cells after 3 days by SRB assay; assay type: functional, cell-based; conditions: 72 h; outline: as §1
[4] = system: CCRF-CEM; test: Cytotoxicity against camptothecin-resistant human CCRF-CEM cells after 3 days by SRB assay; assay type: functional, cell-based; conditions: 72 h; outline: as §1
[5] = system: NCI-H460; test: Cytotoxicity against human NCI-H460 cells after 3 days by SRB assay; assay type: functional, cell-based; conditions: NCI-H460, 72 h; outline: as §1
[6] = system: HL-60; test: Cytotoxicity against human HL60 cells after 3 days by SRB assay; assay type: functional, cell-based; conditions: HL-60, 72 h; outline: as §1
[7] = system: MCF7; test: Cytotoxicity against human MCF7 cells after 3 days by SRB assay; assay type: functional, cell-based; conditions: MCF7, 72 h; outline: as §1
[8] = system: HL-60; test: Cytotoxicity against mitoxantrone-resistant human HL60 cells after 3 days by SRB assay; assay type: functional, cell-based; conditions: HL-60, 72 h; outline: as §1
[9] = biological target: Tubulin (Homo sapiens) (UniProt P68371+Q9H4B7+P0DPH7+P68366+Q13509+Q71U36+P04350+Q3ZCM7+P07437+P68363+Q9BQE3+Q6PEY2+Q13885+Q9BVA1+Q9BUF5); test: […] in human MCF7 cells at 1 uM after 2 hrs by SDS-PAGE; assay type: cell-based
Outline: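 Confluent MCF-7 cells in 35 mm dishes treated with 1 μM compound for 0, 1 and 2 h at 37 °C. Lysates spun 18000g, 12 min, to separate soluble tubulin (supernatant) from polymerized tubulin (pellet).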

| Compound | IC50 [1] [nM] | IC50 [2] [nM] | IC50 [3] [nM] | IC50 [4] [nM] | IC50 [5] [nM] | IC50 [6] [nM] | IC50 [7] [nM] | IC50 [8] [nM] | Activity [9] |
| --- | --- | --- | --- | --- | --- | --- | --- | --- | --- |
| C/C1=C/C[C@@H](/C(C)=C/c2csc(C)n2)OC(=O)C[C@H](O)C(C)(C)C(=O)[C@H](C)[C@@H](O)[C@@H](C)CCC1 [EPOTHILONE D] | 30 | 14 | 22 | 15 | 8 | 8 | 8 | 10 | – |
| CC1=C/C[C@@H](/C(C)=C/c2csc(C)n2)OC(=O)C[C@H](O)C(C)(C)C(=O)[C@H](C)[C@@H](O)[C@@H](C)C\C=C\1 | 35 | 40 | 23 | 11 | 34 | 25 | 28 | 18 | Active |
